Data as given in ChEMBL document CHEMBL1154286, “The discovery and optimisation of pyrido[2,3-d]pyrimidine-2,4-diamines as potent and selective inhibitors of mTOR kinase” (Bioorg Med Chem Lett, 2009).

How the values were obtained:
[1] = Inhibition of mTOR in human HeLa cells using 4E-BP1 substrate by ELISA; type: cell-based
Outline: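 Full-length mTOR immunoprecipitated from HeLa cytoplasmic extract; recombinant 4E-BP1 protein as substrate; ATP at 50 µM; phosphorylated product detected by ELISA. Values are the mean of at least 3 determinations, with variability around the mean <50%.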

[2] = biological target: DNA-dependent protein kinase catalytic subunit (Homo sapiens, UniProt P78527); experiment: Inhibition of DNA-PK
T47D = experiment: Antiproliferative activity against human T47D cells after 120 hrs by SRB assay; type: functional
[3] = biological target: Serine/threonine-protein kinase ATR (Homo sapiens, UniProt Q13535); experiment: Inhibition of ATR
Sequence of Serine/threonine-protein kinase ATR (Q13535 whole entry): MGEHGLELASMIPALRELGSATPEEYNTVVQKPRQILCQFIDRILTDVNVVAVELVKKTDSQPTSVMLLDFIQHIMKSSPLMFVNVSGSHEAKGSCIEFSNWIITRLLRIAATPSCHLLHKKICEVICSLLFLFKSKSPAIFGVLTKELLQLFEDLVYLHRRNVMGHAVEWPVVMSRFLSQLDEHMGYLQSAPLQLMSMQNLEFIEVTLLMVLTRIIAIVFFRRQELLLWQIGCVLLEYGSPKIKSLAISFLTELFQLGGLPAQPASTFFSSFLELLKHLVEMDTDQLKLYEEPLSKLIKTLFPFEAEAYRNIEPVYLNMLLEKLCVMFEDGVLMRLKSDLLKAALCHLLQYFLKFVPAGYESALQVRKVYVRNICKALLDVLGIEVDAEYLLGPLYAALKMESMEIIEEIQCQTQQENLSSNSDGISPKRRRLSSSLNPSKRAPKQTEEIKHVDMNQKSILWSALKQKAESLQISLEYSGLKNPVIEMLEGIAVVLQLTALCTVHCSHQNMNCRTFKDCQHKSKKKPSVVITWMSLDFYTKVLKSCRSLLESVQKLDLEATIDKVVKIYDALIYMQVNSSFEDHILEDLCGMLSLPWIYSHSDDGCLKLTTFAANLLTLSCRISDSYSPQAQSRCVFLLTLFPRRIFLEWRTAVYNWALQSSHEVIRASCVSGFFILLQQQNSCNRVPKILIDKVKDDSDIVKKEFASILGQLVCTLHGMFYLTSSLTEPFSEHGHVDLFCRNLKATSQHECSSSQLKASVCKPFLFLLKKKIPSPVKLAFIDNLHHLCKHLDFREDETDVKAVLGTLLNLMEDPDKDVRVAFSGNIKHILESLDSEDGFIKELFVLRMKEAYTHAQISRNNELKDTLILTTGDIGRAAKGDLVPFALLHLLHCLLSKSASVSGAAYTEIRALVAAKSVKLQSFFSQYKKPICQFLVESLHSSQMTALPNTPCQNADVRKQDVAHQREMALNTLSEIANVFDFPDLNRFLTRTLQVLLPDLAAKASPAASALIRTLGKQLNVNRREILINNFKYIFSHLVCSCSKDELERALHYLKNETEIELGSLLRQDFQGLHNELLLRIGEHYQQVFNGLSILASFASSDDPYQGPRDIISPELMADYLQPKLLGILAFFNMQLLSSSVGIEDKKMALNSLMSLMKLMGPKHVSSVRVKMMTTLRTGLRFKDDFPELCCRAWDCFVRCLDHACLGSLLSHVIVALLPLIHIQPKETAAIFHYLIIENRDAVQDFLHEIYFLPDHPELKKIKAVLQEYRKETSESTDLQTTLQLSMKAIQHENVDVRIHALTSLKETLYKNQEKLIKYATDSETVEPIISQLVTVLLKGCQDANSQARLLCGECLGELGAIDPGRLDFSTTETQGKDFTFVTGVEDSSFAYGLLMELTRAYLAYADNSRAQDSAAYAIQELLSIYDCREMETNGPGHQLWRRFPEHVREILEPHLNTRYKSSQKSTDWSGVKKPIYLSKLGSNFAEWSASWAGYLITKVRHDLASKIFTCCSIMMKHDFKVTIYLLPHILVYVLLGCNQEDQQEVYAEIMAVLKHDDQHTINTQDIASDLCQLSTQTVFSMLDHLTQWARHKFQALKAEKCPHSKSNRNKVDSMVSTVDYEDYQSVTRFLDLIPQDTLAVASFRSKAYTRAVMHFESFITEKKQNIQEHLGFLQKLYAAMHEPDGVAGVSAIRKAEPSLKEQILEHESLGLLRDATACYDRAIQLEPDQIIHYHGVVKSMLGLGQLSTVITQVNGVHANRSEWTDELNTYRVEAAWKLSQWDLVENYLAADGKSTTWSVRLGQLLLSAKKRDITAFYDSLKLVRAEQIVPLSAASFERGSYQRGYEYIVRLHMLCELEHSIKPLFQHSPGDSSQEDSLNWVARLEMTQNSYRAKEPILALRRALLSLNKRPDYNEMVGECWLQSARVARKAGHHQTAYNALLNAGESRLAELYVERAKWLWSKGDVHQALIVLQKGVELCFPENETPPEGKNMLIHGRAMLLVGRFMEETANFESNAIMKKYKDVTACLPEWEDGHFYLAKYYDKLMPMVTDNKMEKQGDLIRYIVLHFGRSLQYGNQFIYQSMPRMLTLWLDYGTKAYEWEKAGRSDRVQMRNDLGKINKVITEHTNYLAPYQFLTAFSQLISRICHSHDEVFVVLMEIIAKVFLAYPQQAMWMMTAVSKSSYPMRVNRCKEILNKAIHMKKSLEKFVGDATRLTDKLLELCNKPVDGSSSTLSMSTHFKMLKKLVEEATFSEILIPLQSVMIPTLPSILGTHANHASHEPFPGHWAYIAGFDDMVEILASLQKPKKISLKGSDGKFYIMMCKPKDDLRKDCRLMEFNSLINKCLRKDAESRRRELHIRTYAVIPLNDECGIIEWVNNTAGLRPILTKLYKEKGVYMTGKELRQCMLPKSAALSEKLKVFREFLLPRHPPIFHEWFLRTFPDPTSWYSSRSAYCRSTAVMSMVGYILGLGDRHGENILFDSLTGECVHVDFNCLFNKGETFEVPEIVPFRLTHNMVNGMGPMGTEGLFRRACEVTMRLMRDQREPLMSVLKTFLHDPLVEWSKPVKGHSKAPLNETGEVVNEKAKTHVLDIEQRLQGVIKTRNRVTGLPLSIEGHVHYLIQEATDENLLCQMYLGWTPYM

[4] = biological target: Serine/threonine-protein kinase mTOR (Homo sapiens) (UniProt P42345); experiment: Inhibition of mTOR in human HeLa cells using 4E-BP1 substrate at 10 uM by ELISA; type: cell-based

Row | Compound | IC50 [1] [nM] | other results
1 | C[C@@H]1CCCCN1c1nc(N2CCOCC2)c2cccnc2n1 | 1200 | –
2 | C[C@@H]1CN(c2nc(N3CCOCC3)c3ccc(Nc4ccncc4)nc3n2)C[C@H](C)O1 | 87 | –
3 | COc1ccc(-c2ccc3c(N4CCOCC4)nc(N4C[C@@H](C)O[C@@H](C)C4)nc3n2)cc1 | 45 | –
4 | CC1CCCCN1c1nc(N2CCOCC2)c2cccnc2n1 (racemic) | 1000 | –
5 | COc1ccc(-c2ccc3c(N4CCOCC4)nc(N4C[C@@H](C)O[C@@H](C)C4)nc3n2)cc1CO [Ku-0063794] | 16 | IC50 [2]: > 10000 nM; GI50 (T47D): 350 nM; IC50 [3]: > 10000 nM
6 | C[C@@H]1CN(c2nc(N3CCOCC3)c3cccnc3n2)C[C@H](C)O1 | 1300 | –
7 | CC1CCCN(c2nc(N3CCOCC3)c3cccnc3n2)C1 (stereo not drawn) | 3000 | –
8 | C[C@@H]1CN(c2nc(N3CCOCC3)c3ccc(-c4cccc(CO)c4)nc3n2)C[C@H](C)O1 | 93 | –
9 | C[C@H]1CCCCN1c1nc(N2CCOCC2)c2cccnc2n1 | 690 | –
10 | C[C@@H]1CN(c2nc(N3CCOCC3)c3ccc(-c4ccncc4)nc3n2)C[C@H](C)O1 | 220 | –
11 | C[C@@H]1CN(c2nc(N3CCOCC3)c3ccc(-c4ccoc4)nc3n2)C[C@H](C)O1 | 120 | –
12 | C[C@@H]1CN(c2nc(N3CCOCC3)c3ccc(-c4ccc(O)c(CO)c4)nc3n2)C[C@H](C)O1 | 37 | –
13 | CC1CCCCN1c1nc(N2CCOCC2)c2ccccc2n1 (stereo not drawn) | – | inhibition [4]: < 30%
14 | C[C@H]1CCCCN1c1nc(N2CCCOCC2)c2cccnc2n1 | 4800 | –
15 | C[C@@H]1CN(c2nc(N3CCOCC3)c3ccc(-c4ccsc4)nc3n2)C[C@H](C)O1 | 33 | –
16 | C[C@H]1CCCCN1c1nc(N2CCCCC2)c2cccnc2n1 | – | inhibition [4]: < 30%
17 | CC1CCCCN1c1nc(N2CCOCC2)c2ccncc2n1 (stereo not drawn) | – | inhibition [4]: < 30%
18 | C[C@H]1COCCN1c1nc(N2CCOCC2)c2cccnc2n1 | 1800 | –
19 | C[C@@H]1CN(c2nc(N3CCOCC3)c3ccc(-c4ccccc4)nc3n2)C[C@H](C)O1 | 62 | –
20 | C[C@@H]1CN(c2nc(N3CCOCC3)c3ccc(-c4cccc(O)c4)nc3n2)C[C@H](C)O1 | 53 | –
21 | C[C@@H]1CN(c2nc(N3CCOCC3)c3ccc(-c4ccc(O)cc4)nc3n2)C[C@H](C)O1 | 39 | –
22 | c1cnc2nc(N3CCOCC3)nc(N3CCOCC3)c2c1 | – | inhibition [4]: < 30%
23 | CC1CCCCN1c1nc(N2CCOCC2)c2ncccc2n1 (stereo not drawn) | – | inhibition [4]: < 30%
24 | C[C@@H]1CN(c2nc(N3CCOCC3)c3ccc(Nc4ccccc4)nc3n2)C[C@H](C)O1 | 120 | –
25 | COc1cccc(-c2ccc3c(N4CCOCC4)nc(N4C[C@@H](C)O[C@@H](C)C4)nc3n2)c1 | 490 | –
